This note sets out measurements from ChEMBL document CHEMBL1132942, “Quinolones: novel probes in antifilarial chemotheraphy” (2000).

Each structure is given as a SMILES string.

The subject of assay [1] is Acanthocheilonema viteae. The assay can be described thus: (§1) Tested in vivo for Acanthocheilonema viteae at 200 mg/kg X 5 days(perorally). Type of assay: functional. The settings on record: route oral. Put shortly: (§2)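 A. viteae transmitted to male M. coucha (6 weeks old) via vector tick Ornithodorus moubata. Test agents given orally at 200 mg/kg daily for five consecutive days. Micro- and macrofilaricidal activity assessed per earlier-described methods.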

Assay [2] deals with Acanthocheilonema viteae. The description is as §1. Type of assay: functional. The settings on record: route oral. Put shortly: as §2
This is another data set of the same source.

Assay [3] in a line: Tested in vivo for sterilization of female worms. Type of assay: functional, Acanthocheilonema viteae. Also noted: concentration or dose not given beside the values.

As to `CCCCCCCCNC(=O)c1cnc2c(F)cccc2c1O`, the Reduction worked out at 47% with Acanthocheilonema viteae [1], 37% with Acanthocheilonema viteae [2] and 25% in assay [3].

Consider `O=C(NC1CCCCC1)c1cnc2ccc(F)cc2c1O`, for which the Reduction came to 31% in the assay on Acanthocheilonema viteae [1], 50% in the assay on Acanthocheilonema viteae [2] and 36% in assay [3].

`CCN(CC)CCCC(C)NC(=O)c1cnc2cc(Cl)c(F)cc2c1O` (stereo unspecified): the values for the Reduction (in the assay on Acanthocheilonema viteae [1]; in the assay with Acanthocheilonema viteae [2]; in assay [3]) were 0%, 60% and 0%, respectively.

In the case of `O=C(NC1CCCCC1)c1cnc2ccccc2c1O`, the Reduction is 100% in the assay on Acanthocheilonema viteae [1] and 90% with Acanthocheilonema viteae [2].

For the compound `O=C(NC1CCCCC1)c1cnc2ccc([N+](=O)[O-])cc2c1O`, the Reduction in the assay with Acanthocheilonema viteae [1] is 0%; in the assay on Acanthocheilonema viteae [2], 54%; in assay [3], 0%.

For `CCCCCCCCNC(=O)c1cnc2c(C)cccc2c1O`, the Reduction in the assay on Acanthocheilonema viteae [1] is reported as 0%; in the assay on Acanthocheilonema viteae [2] it was 17%; in assay [3], 0%.

As for `CCCCCCCCNC(=O)c1cnc2ccccc2c1O`, the Reduction was determined as 0% with Acanthocheilonema viteae [1], 25% in the assay with Acanthocheilonema viteae [2] and 0% in assay [3].

On to `CCCCCCCCNC(=O)c1cnc2ccc(Cl)cc2c1O`, for which the Reduction in the assay on Acanthocheilonema viteae [1] is given as 50%; with Acanthocheilonema viteae [2], 30%; in assay [3] it was 0%.

`CCN(CC)CCCC(C)NC(=O)c1cnc2ccc([N+](=O)[O-])cc2c1O` (stereo unspecified): the figures for the Reduction (with Acanthocheilonema viteae [1]; with Acanthocheilonema viteae [2]; in assay [3]) were 0%, 54% and 0%, respectively.

Regarding `O=C(NC1CCCCC1)c1cnc2cc([N+](=O)[O-])ccc2c1O`, the values for the Reduction (in the assay with Acanthocheilonema viteae [1]; in the assay on Acanthocheilonema viteae [2]; in assay [3]) were 80%, 24% and 0%, respectively.

As for `CCCCCCCCNC(=O)c1cnc2ccc(F)cc2c1O`, the Reduction is recorded as 0% in the assay with Acanthocheilonema viteae [1], 48% in the assay on Acanthocheilonema viteae [2] and 0% in assay [3].

On to `CCCCCCCCNC(=O)c1cnc2ccc([N+](=O)[O-])cc2c1O`, for which the Reduction in the assay with Acanthocheilonema viteae [1] amounted to 38%; in the assay with Acanthocheilonema viteae [2], 40%; in assay [3], 100%.

As for `Cc1cccc2c(O)c(C(=O)NC3CCCCC3)cnc12`, the values for the Reduction (with Acanthocheilonema viteae [1]; in the assay with Acanthocheilonema viteae [2]; in assay [3]) were 0%, 54% and 0%, respectively.

Consider `CCN(CC)C(=O)N1CCN(C)CC1.O=C(O)CC(O)(CC(=O)O)C(=O)O` [DIETHYLCARBAMAZINE CITRATE], for which the Reduction in the assay with Acanthocheilonema viteae [1] is 0%; with Acanthocheilonema viteae [2] it was 90%; in assay [3], 0%.
